VIM-2 inh = VIM-2 metallo-beta-lactamase inhibitors, primary screen, biochemical, epi-absorbance readout, Pseudomonas aeruginosa enzyme. inhibition, % at 5.6 µM. actives 0.89% (n = 290,000). AID 1527, 2009. purified VIM-2, nitrocefin hydrolysis, epi-absorbance fluorescence;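 active = inhibition above the mean of all tested compounds plus 3 SD, cutoff set per screening run, cut at about 7.5% in these data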;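 also: red hydrolysis product quenches plate fluorescence so inhibitors raise well fluorescence; 0% = enzyme with DMSO and 100% = DMSO without enzyme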
Runt-SMMHC FRET = inhibitors of RUNX1 Runt–CBFb-SMMHC binding, primary screen, biochemical, FRET, Cerulean-Runt, Venus-CBFb-SMMHC, uHTS; inhibition, % at 20 µM; Runt-related transcription factor 1 (Homo sapiens) + Core-binding factor subunit beta …; Cerulean-Runt/Venus-CBFb-SMMHC FRET ratio 530/480, 1 h; actives 0.74% (n = 220,000);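 active = mean inhibition across duplicate retests at 20 µM reaching about 50%, limit read from the data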;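 also: 0% = DMSO wells and 100% = wells with excess untagged CBFb-SMMHC; inhibitors lower the FRET ratio by blocking Runt binding to CBFb-SMMHC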
Target sequence (Q01196 whole entry, looked up): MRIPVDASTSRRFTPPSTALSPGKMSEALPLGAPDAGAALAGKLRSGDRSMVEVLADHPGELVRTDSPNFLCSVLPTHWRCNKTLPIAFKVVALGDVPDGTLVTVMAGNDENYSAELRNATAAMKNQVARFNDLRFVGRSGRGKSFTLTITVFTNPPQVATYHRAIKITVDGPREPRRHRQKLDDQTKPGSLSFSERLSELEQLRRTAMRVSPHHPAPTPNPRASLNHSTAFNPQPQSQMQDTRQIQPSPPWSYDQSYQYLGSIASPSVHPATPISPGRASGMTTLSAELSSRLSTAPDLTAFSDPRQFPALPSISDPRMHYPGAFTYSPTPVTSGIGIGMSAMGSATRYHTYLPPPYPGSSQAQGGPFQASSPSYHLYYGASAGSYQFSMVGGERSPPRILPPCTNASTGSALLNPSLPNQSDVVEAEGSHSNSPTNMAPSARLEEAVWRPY
Target sequence (Q13951 whole entry, looked up): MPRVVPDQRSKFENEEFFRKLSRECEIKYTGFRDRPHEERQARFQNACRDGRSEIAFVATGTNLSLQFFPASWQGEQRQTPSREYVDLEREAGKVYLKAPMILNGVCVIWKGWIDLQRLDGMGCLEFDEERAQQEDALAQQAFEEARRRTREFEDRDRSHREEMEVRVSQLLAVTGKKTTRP
Runt-CBFb FRET = inhibitors of RUNX1 Runt–CBFb binding, primary screen, biochemical, FRET, Cerulean-Runt, Venus-CBFb, uHTS; Runt-related transcription factor 1 (Homo sapiens) + Core-binding factor subunit beta …; Cerulean-Runt/Venus-CBFb FRET ratio 530/480, 1 h; inhibition, % at 20 µM; actives 0.46% (n = 220,000); AID 1496, 2009;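 active = inhibition over about 50% at 20 µM in the single-dose screen, limit read from the data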;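 also: 0% = DMSO wells and 100% = excess unlabeled CBFb competitor control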
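Reagent – Venus-CBFb binding partner, 100 nM · Assay system – Cerulean-tagged RUNX1 Runt domain (FRET donor) fusion protein · Input – 100 nM per protein · Incubation – two 1 h room-temperature incubations shielded from light · Measured by – FRET fluorescence · Medium – Tris buffer pH 7.5 with salts and BSA · Benchmarks – unlabeled CBFb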
IMP-1 inhibitor = IMP-1 metallo-beta-lactamase inhibitors, primary screen, biochemical, epi-absorbance readout, Pseudomonas aeruginosa enzyme; inhibition, % at 5.6 µM; metallo-beta-lactamase IMP-1 (Pseudomonas aeruginosa); purified IMP-1, nitrocefin hydrolysis, epi-absorbance fluorescence; actives 0.45% (n = 290,000); AID 1556, 2009;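 active = inhibition above the mean plus 3 SD of all compounds in the same screening run, cut at about 4.5% in these data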;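 also: 0% = IMP-1 with DMSO and 100% = DMSO wells lacking enzyme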
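System – purified recombinant IMP-1 beta-lactamase · Input – IMP-1 dispensed at 0.2 nM · Timing – 15 min preincubation plus 25 min reaction at 25 °C · Signal – Epi-absorbance fluorescence, 480 nm excitation, 530 nm emission · Measure – percent IMP-1 inhibition derived from blank-referenced optical density · Controls – Enzyme-plus-DMSO low control, enzyme-free DMSO high control · Replication – singlicate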
RanGTP-Imp inh = inhibitors of RanGTP-importin-beta interaction, primary screen, biochemical, FRET, CFP-Ran, YFP-importin-beta, homogeneous | Ran GTPase (GTP-bound) - importin-beta complex | cell-free CFP-Ran/YFP-importin-beta FRET ratio | inhibition, % (no concentration beside the values) | actives 1.1% (n = 300,000);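 active = more than half of the replicate wells show a fall in the fluorescence ratio signal beyond about 16%, limit read from the data, passing the limit was not always enough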;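 also: 0% = DMSO wells and 100% = Ran loaded with GDP instead of GTP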
RUNX1 CBFb TR = inhibitors of RUNX1 Runt–CBFb binding, biochemical, TR-FRET; shares compounds with Runt-CBFb FRET; TR-FRET RUNX1 Runt domain-CBFb binding; inhibition, % at 20 µM; actives 20% (n = 480); in the data active = inhibition above about 40%
The depositor's hits bear a star; ? = inconclusive; nt = no result shown. Only some compounds are listed: those with a hit (about 2.6% of all), similar ones and a draw of the others.

SMILES	VIM-2 inh	Runt-SMMHC FRET	Runt-CBFb FRET	IMP-1 inhibitor	RanGTP-Imp inh	RUNX1 CBFb TR
Fc1ccc(CSc2nncn2NCc2ccccc2)cc1	-1	2	-2	-3	7	nt
CSCCC(=O)N1CCC(n2nccc2NC(=O)CCCc2ccccc2)CC1	-2	nt	nt	-1	-2	nt
O=C(Nc1ccc2oc(-c3ccccc3F)nc2c1)c1cncc(Br)c1	-1	-1	2	-2	3	nt
CC(=O)N1c2ccc(S(=O)(=O)N3CCC(C(=O)NC(C)c4ccccc4)CC3)cc2CC1C (stereo not given)	-2	nt	nt	-3	0	nt
COc1ccc(S(=O)(=O)N(C(=O)C(C)C)c2ccc3oc(=O)sc3c2)cc1	-2	56*	53*	-1	0	4
Oc1ccc(O)c(-c2cnns2)c1	2	nt	71*	-2	-1	-17
Oc1ccc(N=Cc2ccc(-c3cccs3)s2)cc1	-3	nt	69*	-5	28*	50*
CC(C)(C)c1cc(C(=S)N2CCN(CCO)CC2)cc(C(C)(C)C)c1O	0	47	52*	-2	?	9
O=C(CSc1nc(=O)[nH]c2c1CCCC2)Nc1cc(C(F)(F)F)cc(C(F)(F)F)c1	nt	nt	nt	nt	3	nt
CCOc1cc(C=O)ccc1OCCn1c([N+](=O)[O-])cnc1C	1	nt	nt	-2	0	nt
O=C(Oc1cc2oc(=O)c3c(c2cc1Cl)CCCC3)c1ccco1	4	120*	68*	-1	-3	36
c1ccc2c(c1)nc(NCCN1CCOCC1)c1nncn12	-2	2	2	2	?	nt
COc1ccc(OC)c(S(=O)(=O)N(C(C)=O)c2ccc3oc(=O)sc3c2)c1	-1	nt	67*	-1	-1	12
O=C(NNc1c([N+](=O)[O-])cc(C(F)(F)F)cc1[N+](=O)[O-])c1ccco1	-1	nt	nt	-3	6	nt
COc1cccc(C(=O)NCC(C)(C)SCc2ccc(F)cc2)c1	-2	nt	nt	-2	0	nt
COc1ccc(N/C=C/C(=O)c2ccc(OC)c(OC)c2)cc1	1	-18	-5	0	-1	nt
COc1cc(OC)c(CN2CCCN(C)CC2)cc1Br	1	nt	nt	3	5	nt
Oc1ccc(O)c(Cc2nc3ccccc3s2)c1	2	10	51*	-1	1	43*
Cc1ccccc1N=Cc1cc2c(cc1O)OC(N)=C(C#N)C2c1ccccc1 (stereo not given)	-2	109*	71*	2	30*	0
CC(C)CC(=O)NN1CCCCC1	0	0	75*	-2	9	58*
Oc1ccc2ccccc2c1C=NCc1ccccc1	-2	3	119*	-2	-4	17
O=C(CCSc1ccccn1)c1ccccc1	2	45	59*	-1	2	5
COc1ccc(C2c3sc(=O)[nH]c3SC3C4CCC(C4)C23)cc1 (stereo not given)	2	4	14	-2	5	nt
OCCN1CCN(C(=S)c2ccc(Cl)cc2)CC1	-3	40	53*	-1	6	11
CC(C)C(=O)N(c1ccc2oc(=O)sc2c1)S(=O)(=O)c1ccccc1	-2	63*	58*	-2	2	19
O=C(C[n+]1cc[nH]c1)c1ccc(Cl)cc1	-1	nt	nt	-2	-2	nt
Cc1nc2c(C)cccn2c(=O)c1NC(=O)c1ccco1	nt	nt	nt	nt	-3	nt
